Reference: ChEMBL document CHEMBL1142148, “Antibiotic susceptibility profile of bifidobacteria as affected by oxgall, acid, and hydrogen peroxide stress” (2007)
Values after ≈ are worked out from the molar mass of the structure shown.

Legend:
[1] = system: Bifidobacterium animalis; experiment: Antimicrobial activity against Bifidobacterium animalis ATCC 27536; format: functional
Summary of the method: (§1)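 Broth microdilution in MRS plus 0.05% L-cysteine-HCl. Mid-log culture adjusted to OD650 0.1, giving about 2.5 × 10^4 to 5.0 × 10^4 CFU/well, then added to twofold serial dilutions of agent. Plates incubated anaerobically at 37°C for 18 h and read at OD650. MIC is the lowest concentration matching the uninoculated blank OD, taken as the median of four repeats.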

[2] = system: Bifidobacterium bifidum; experiment: Antimicrobial activity against Bifidobacterium bifidum R0071; format: functional; summary of the method: as §1
[3] = system: Bifidobacterium bifidum; experiment: Antimicrobial activity against Bifidobacterium bifidum ATCC 15696; format: functional; summary of the method: as §1
[4] = system: Bifidobacterium bifidum; experiment: Antimicrobial activity against Bifidobacterium bifidum BB12; format: functional; summary of the method: as §1
[5] = system: Bifidobacterium breve; experiment: Antimicrobial activity against Bifidobacterium breve ATCC 15700; format: functional; summary of the method: as §1
[6] = Antimicrobial activity against Bifidobacterium infantis ATCC 15697; format: functional, Bifidobacterium longum subsp. infantis; settings: Bifidobacterium longum; summary of the method: as §1
[7] = system: Bifidobacterium longum; experiment: Antimicrobial activity against Bifidobacterium longum ATCC 15708; format: functional; summary of the method: as §1
[8] = system: Bifidobacterium longum; experiment: Antimicrobial activity against Bifidobacterium longum R0175; format: functional; summary of the method: as §1
[9] = system: Bifidobacterium longum; experiment: Antimicrobial activity against Bifidobacterium longum P/N 601377; format: functional; summary of the method: as §1
[10] = system: Bifidobacterium pseudolongum; experiment: Antimicrobial activity against Bifidobacterium pseudolongum ATCC 25562; format: functional; summary of the method: as §1
[11] = system: Bifidobacterium thermophilum; experiment: Antimicrobial activity against Bifidobacterium thermophilum ATCC 25866; format: functional; summary of the method: as §1
[12] = system: Bifidobacterium breve; experiment: Antimicrobial activity against Bifidobacterium breve R0070; format: functional; summary of the method: as §1
[13] = system: Bifidobacterium animalis; experiment: Antimicrobial activity against 60 min 1 M HCl-stressed Bifidobacterium animalis ATCC 27536 after 18 hrs; format: functional
Summary of the method: (§2)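 Mid-log MRS culture pelleted and resuspended in MRS broth brought to pH 2.0 with 1 M HCl, held anaerobically at 37°C for 60 min, then subcultured in MRS (pH 6.5) for 24 h anaerobically before MIC testing by broth microdilution (as for unstressed cells). Table footnote gives 18 h anaerobic regrowth after the stress. MIC is the median of four repetitions.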

[14] = system: Bifidobacterium bifidum; experiment: Antimicrobial activity against 60 min 1 M HCl-stressed Bifidobacterium bifidum R0071 after 18 hrs; format: functional; summary of the method: as §2
[15] = system: Bifidobacterium bifidum; experiment: Antimicrobial activity against 60 min 1 M HCl-stressed Bifidobacterium bifidum BB12 after 18 hrs; format: functional; summary of the method: as §2
[16] = system: Bifidobacterium breve; experiment: Antimicrobial activity against 60 min 1 M HCl-stressed Bifidobacterium breve ATCC 15700 after 18 hrs; format: functional; summary of the method: as §2
[17] = system: Bifidobacterium breve; experiment: Antimicrobial activity against 60 min 1 M HCl-stressed Bifidobacterium breve R0070 after 18 hrs; format: functional; summary of the method: as §2
[18] = Antimicrobial activity against 60 min 1 M HCl-stressed Bifidobacterium infantis ATCC 15697 after 18 hrs; format: functional, Bifidobacterium longum subsp. infantis; settings: Bifidobacterium longum; summary of the method: as §2
[19] = system: Bifidobacterium longum; experiment: Antimicrobial activity against 60 min 1 M HCl-stressed Bifidobacterium longum ATCC 15707 after 18 hrs; format: functional; summary of the method: as §2
[20] = system: Bifidobacterium longum; experiment: Antimicrobial activity against 60 min 1 M HCl-stressed Bifidobacterium longum R0175 after 18 hrs; format: functional; summary of the method: as §2
[21] = system: Bifidobacterium longum; experiment: Antimicrobial activity against 60 min 1 M HCl-stressed Bifidobacterium longum P/N 601377 after 18 hrs; format: functional; summary of the method: as §2
[22] = system: Bifidobacterium pseudolongum; experiment: Antimicrobial activity against 60 min 1 M HCl-stressed Bifidobacterium pseudolongum ATCC 25562 after 18 hrs; format: functional; summary of the method: as §2
[23] = system: Bifidobacterium thermophilum; experiment: Antimicrobial activity against 60 min 1 M HCl-stressed Bifidobacterium thermophilum ATCC 25866 after 18 hrs; format: functional; summary of the method: as §2
[24] = system: Bifidobacterium animalis; experiment: Antimicrobial activity against 90 mins oxgall-stressed Bifidobacterium animalis ATCC 27536 after 18 hrs; format: functional
Summary of the method: (§3)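 Cells pelleted from mid-log MRS culture and resuspended in MRS (initial pH 6.5) with 0.3% (wt/vol) oxgall for 90 min anaerobically at 37°C. They were then regrown in MRS pH 6.5 for 24 h (footnote: 18 h) anaerobically and tested for MIC by the same broth microdilution assay. Median of four repetitions.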

[25] = system: Bifidobacterium bifidum; experiment: Antimicrobial activity against 90 mins oxgall-stressed Bifidobacterium bifidum R0071 after 18 hrs; format: functional; summary of the method: as §3
[26] = system: Bifidobacterium bifidum; experiment: Antimicrobial activity against 90 mins oxgall-stressed Bifidobacterium bifidum ATCC 15696 after 18 hrs; format: functional; summary of the method: as §3
[27] = system: Bifidobacterium bifidum; experiment: Antimicrobial activity against 90 mins oxgall-stressed Bifidobacterium bifidum BB12 after 18 hrs; format: functional; summary of the method: as §3
[28] = system: Bifidobacterium breve; experiment: Antimicrobial activity against 90 mins oxgall-stressed Bifidobacterium breve ATCC 15700 after 18 hrs; format: functional; summary of the method: as §3
[29] = system: Bifidobacterium breve; experiment: Antimicrobial activity against 90 mins oxgall-stressed Bifidobacterium breve R0070 after 18 hrs; format: functional; summary of the method: as §3
[30] = Antimicrobial activity against 90 mins oxgall-stressed Bifidobacterium infantis ATCC 15697 after 18 hrs; format: functional, Bifidobacterium longum subsp. infantis; settings: Bifidobacterium longum; summary of the method: as §3
[31] = system: Bifidobacterium longum; experiment: Antimicrobial activity against 90 mins oxgall-stressed Bifidobacterium longum ATCC 15707 after 18 hrs; format: functional; summary of the method: as §3
[32] = system: Bifidobacterium longum; experiment: Antimicrobial activity against 90 mins oxgall-stressed Bifidobacterium longum ATCC 15708 after 18 hrs; format: functional; summary of the method: as §3
[33] = system: Bifidobacterium longum; experiment: Antimicrobial activity against Bifidobacterium longum ATCC 15707; format: functional; summary of the method: as §1
[34] = system: Bifidobacterium longum; experiment: Antimicrobial activity against 90 mins oxgall-stressed Bifidobacterium longum R0175 after 18 hrs; format: functional; summary of the method: as §3
[35] = system: Bifidobacterium longum; experiment: Antimicrobial activity against 90 mins oxgall-stressed Bifidobacterium longum P/N 601377 after 18 hrs; format: functional; summary of the method: as §3
[36] = system: Bifidobacterium pseudolongum; experiment: Antimicrobial activity against 90 mins oxgall-stressed Bifidobacterium pseudolongum ATCC 25562 after 18 hrs; format: functional; summary of the method: as §3
[37] = system: Bifidobacterium thermophilum; experiment: Antimicrobial activity against 90 mins oxgall-stressed Bifidobacterium thermophilum ATCC 25866 after 18 hrs; format: functional; summary of the method: as §3
[38] = system: Bifidobacterium animalis; experiment: Antimicrobial activity against 90 mins hydrogen peroxide-stressed Bifidobacterium animalis ATCC 27536 after 18 hrs; format: functional
Summary of the method: (§4)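 Stress applied for 90 min at 37°C under anaerobic conditions, using MRS (initial pH 6.5) containing H2O2 at each strain's own inhibitory concentration. The H2O2 level was set beforehand by microplate tolerance testing. Challenged cells were regrown in MRS for 24 h (footnote: 18 h) before MIC testing by broth microdilution. Median of four repetitions.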

[39] = system: Bifidobacterium bifidum; experiment: Antimicrobial activity against 90 mins hydrogen peroxide-stressed Bifidobacterium bifidum R0071 after 18 hrs; format: functional; summary of the method: as §4
[40] = system: Bifidobacterium bifidum; experiment: Antimicrobial activity against 90 mins hydrogen peroxide-stressed Bifidobacterium bifidum BB12 after 18 hrs; format: functional; summary of the method: as §4
[41] = system: Bifidobacterium breve; experiment: Antimicrobial activity against 90 mins hydrogen peroxide-stressed Bifidobacterium breve ATCC 15700 after 18 hrs; format: functional; summary of the method: as §4
[42] = system: Bifidobacterium breve; experiment: Antimicrobial activity against 90 mins hydrogen peroxide-stressed Bifidobacterium breve R0070 after 18 hrs; format: functional; summary of the method: as §4
[43] = system: Bifidobacterium longum; experiment: Antimicrobial activity against 90 mins hydrogen peroxide-stressed Bifidobacterium longum ATCC 15707 after 18 hrs; format: functional; summary of the method: as §4
[44] = system: Bifidobacterium longum; experiment: Antimicrobial activity against 90 mins hydrogen peroxide-stressed Bifidobacterium longum ATCC 15708 after 18 hrs; format: functional; summary of the method: as §4
[45] = system: Bifidobacterium longum; experiment: Antimicrobial activity against 90 mins hydrogen peroxide-stressed Bifidobacterium longum R0175 after 18 hrs; format: functional; summary of the method: as §4
[46] = system: Bifidobacterium longum; experiment: Antimicrobial activity against 90 mins hydrogen peroxide-stressed Bifidobacterium longum P/N 601377 after 18 hrs; format: functional; summary of the method: as §4
[47] = system: Bifidobacterium thermophilum; experiment: Antimicrobial activity against 90 mins hydrogen peroxide-stressed Bifidobacterium thermophilum ATCC 25866 after 18 hrs; format: functional; summary of the method: as §4

## NC[C@@H]1O[C@H](O[C@H]2[C@@H](O)[C@H](O[C@@H]3[C@@H](O)[C@H](N)C[C@H](N)[C@H]3O[C@H]3O[C@H](CO)[C@@H](O)[C@H](O)[C@H]3N)O[C@@H]2CO)[C@H](N)[C@@H](O)[C@@H]1O [PAROMOMYCIN]
[1]
  MIC: 250 µg/mL (≈ 406 µM)
[2]
  MIC: 250 µg/mL (≈ 406 µM)
[3]
  MIC: 250 µg/mL (≈ 406 µM)
[4]
  MIC: 250 µg/mL (≈ 406 µM)
[5]
  MIC: 250 µg/mL (≈ 406 µM)
[6]
  MIC: 250 µg/mL (≈ 406 µM)
[7]
  MIC: 250 µg/mL (≈ 406 µM)
[8]
  MIC: 250 µg/mL (≈ 406 µM)
[9]
  MIC: 250 µg/mL (≈ 406 µM)
[10]
  MIC: 250 µg/mL (≈ 406 µM)
[11]
  MIC: 250 µg/mL (≈ 406 µM)
[12]
  MIC: 250 µg/mL (≈ 406 µM)
[13]
  MIC: 500 µg/mL (≈ 812 µM)
[14]
  MIC: 250 µg/mL (≈ 406 µM)
[15]
  MIC: 125 µg/mL (≈ 203 µM)
[16]
  MIC: 125 µg/mL (≈ 203 µM)
[17]
  MIC: 250 µg/mL (≈ 406 µM)
[18]
  MIC: 250 µg/mL (≈ 406 µM)
[19]
  MIC: 500 µg/mL (≈ 812 µM)
[20]
  MIC: 250 µg/mL (≈ 406 µM)
[21]
  MIC: 250 µg/mL (≈ 406 µM)
[22]
  MIC: 250 µg/mL (≈ 406 µM)
[23]
  MIC: 500 µg/mL (≈ 812 µM)
[24]
  MIC: 125 µg/mL (≈ 203 µM)
[25]
  MIC: 125 µg/mL (≈ 203 µM)
[26]
  MIC: 500 µg/mL (≈ 812 µM)
[27]
  MIC: 250 µg/mL (≈ 406 µM)
[28]
  MIC: 250 µg/mL (≈ 406 µM)
[29]
  MIC: 125 µg/mL (≈ 203 µM)
[30]
  MIC: 500 µg/mL (≈ 812 µM)
[31]
  MIC: 125 µg/mL (≈ 203 µM)
[32]
  MIC: 500 µg/mL (≈ 812 µM)
[33]
  MIC: 250 µg/mL (≈ 406 µM)
[34]
  MIC: 125 µg/mL (≈ 203 µM)
[35]
  MIC: 62.5 µg/mL (≈ 102 µM)
[36]
  MIC: 500 µg/mL (≈ 812 µM)
[37]
  MIC: 250 µg/mL (≈ 406 µM)
[38]
  MIC: 500 µg/mL (≈ 812 µM)
[39]
  MIC: 125 µg/mL (≈ 203 µM)
[40]
  MIC: 500 µg/mL (≈ 812 µM)
[41]
  MIC: 500 µg/mL (≈ 812 µM)
[42]
  MIC: 250 µg/mL (≈ 406 µM)
[43]
  MIC: 500 µg/mL (≈ 812 µM)
[44]
  MIC: 250 µg/mL (≈ 406 µM)
[45]
  MIC: 250 µg/mL (≈ 406 µM)
[46]
  MIC: 125 µg/mL (≈ 203 µM)
[47]
  MIC: 500 µg/mL (≈ 812 µM)
